{"data": "Results gathered from unrelated publications", "cell line": "NCI-H23", "read-out": "cell growth or viability", "note": "Each line is one published result; the experiments were not run side by side."}
{"SMILES": "Cc1cccc(-n2ncc(Br)c(Br)c2=O)c1", "test": "resazurin", "setting": "96 h", "endpoint": "IC50", "value": "0.21 µM"}
{"SMILES": "COc1ccc(-c2ccc(-c3ccc(C(=N)N)nc3)s2)cc1", "test": "SRB", "endpoint": "GI50", "value": "1.84 µM"}
{"SMILES": "O=C1NCCc2[nH]c(-c3ccncc3)cc21", "endpoint": "IC50", "value": "> 10 µM"}
{"SMILES": "CCCc1n(Cc2ccc3ccccc3n2)cc[n+]1Cc1ccc2ccccc2c1", "test": "SRB", "endpoint": "TGI", "value": "10.6 µM"}
{"SMILES": "COc1ccc(C(=O)/C=C/c2cccnc2)cc1S(N)(=O)=O", "test": "SRB", "setting": "10 µM", "endpoint": "inhibition", "value": "78%"}
{"SMILES": "O=C(/C=C/c1ccc2ncn(CCCl)c(=O)c2c1)NO", "test": "SRB", "setting": "48 h", "endpoint": "IC50", "value": "3.2 µM"}
{"SMILES": "CC/C(=C(\\c1ccccc1)c1ccc(OCCN(C)C)cc1)c1ccccc1", "test": "ATP luminescence", "setting": "72 h", "endpoint": "EC90", "value": "18.3 µM"}
{"SMILES": "c1ccc(-c2n(Cc3ccc4ccccc4c3)cc[n+]2Cc2ccc3ccccc3c2)cc1", "test": "SRB", "endpoint": "TGI", "value": "2.35 µM"}
{"SMILES": "O=C(/C=C/c1ccc2ncn(Cc3ccccc3)c(=O)c2c1)NO", "test": "SRB", "setting": "48 h", "endpoint": "IC50", "value": "1 µM"}
{"SMILES": "COc1ccc(C(=O)/C=C/c2cccc3ccccc23)cc1S(N)(=O)=O", "test": "SRB", "setting": "10 µM", "endpoint": "inhibition", "value": "120%"}
{"SMILES": "CCc1n(Cc2ccc3ccccc3n2)cc[n+]1Cc1ccc2ccccc2c1", "test": "SRB", "endpoint": "TGI", "value": "3.23 µM"}
{"SMILES": "COc1ccc(C(=O)/C=C/c2c(F)cccc2Cl)cc1S(N)(=O)=O", "test": "SRB", "setting": "10 µM", "endpoint": "inhibition", "value": "116%"}
{"SMILES": "CCc1n(Cc2ccc3ccccc3n2)cc[n+]1Cc1ccc2ccccc2n1", "test": "SRB", "endpoint": "TGI", "value": "8.66 µM"}
{"SMILES": "COc1ccc(C(=O)/C=C/c2cc3c(cc2Br)OCO3)cc1S(N)(=O)=O", "test": "SRB", "setting": "48 h", "endpoint": "GI50", "value": "4.3 µM"}
{"SMILES": "COc1cccc(Oc2ccccc2NC(=O)CNC(=O)c2cccc3ccccc23)c1", "test": "SRB", "setting": "48 h", "endpoint": "GI50", "value": "0.741 µM"}
{"SMILES": "COc1ccc(C(=O)/C=C/c2cccc(Cl)c2Cl)cc1S(N)(=O)=O", "test": "SRB", "setting": "48 h", "endpoint": "GI50", "value": "3.8 µM"}
{"SMILES": "S=C([S][Au-][P+](CCCCCC[P+]([Au-][S]C(=S)n1cccn1)(c1ccccc1)c1ccccc1)(c1ccccc1)c1ccccc1)n1cccn1", "test": "SRB", "endpoint": "GI50", "value": "4.76 µM"}
